Data: ChEMBL document CHEMBL1142163 (Antimicrob Agents Chemother, 2007)

Experiments:
[1] = tested on: Homo sapiens; test: Trough concentration in leukemic patient with pulmonary aspergillosis at 200 mg twice daily, po on day 7; assay type: ADME, organism-based; details: in vivo
Outline: (§1)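 Patients' citrated blood drawn just before and 2, 4, 6 and 12 h after a dose on days 2, 7 and 14 of therapy. Plasma was analysed by HPLC: acetonitrile precipitation, C18 column, UV detection at 255 nm. AUC over the 0–12 h dosing interval used the linear trapezoidal rule during rise and the log trapezoidal rule during decay. Cmax and trough were summarised descriptively.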

[2] = AUC in leukemic neutropenic patient with pulmonary aspergillosis at 300 mg twice daily, po on day 1; assay type: ADME, organism-based; details: human, plasma
[3] = Cmax in leukemic patient with pulmonary aspergillosis at 200 mg twice daily, po on day 7; assay type: ADME, organism-based; set-up: dose 200 mg, route oral; details: human, in vivo; outline: as §1
[4] = tested on: Homo sapiens; test: Trough level in leukemic neutropenic patient with pulmonary aspergillosis at 300 mg twice daily, po; assay type: ADME, organism-based; details: in vivo; outline: as §1
[5] = tested on: Candida albicans; test: Growth inhibition of Candida albicans ATCC 95020 at 0.2 to 25 mg/L; assay type: functional
Outline: (§2)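 Agar-well diffusion bioassay. Overnight YPD culture at 35°C was diluted to 1.5 x 10^7 CFU/ml inoculum. Agar contained yeast nitrogen base, glucose and phosphate buffer pH 5.5. Wells held 25 µl spiked plasma standards (8 points, 0.2–25 mg/liter). Plates stood 2 h at 4°C for diffusion, then 14 h at 35°C. Inhibition zones: four diameters by caliper.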

[6] = AUC in leukemic patient with pulmonary aspergillosis at 200 mg twice daily, po on day 14; assay type: ADME, organism-based; details: human, plasma; outline: as §1
[7] = tested on: Homo sapiens; test: Trough concentration in leukemic patient with pulmonary aspergillosis at 200 mg twice daily, po on day 14; assay type: ADME, organism-based; details: in vivo; outline: as §1
[8] = AUC in leukemic neutropenic patient with pulmonary aspergillosis at 300 mg twice daily, po on day 7; assay type: ADME, organism-based; details: human, plasma; outline: as §1
[9] = Cmax in patient with invasive mycoses on day 1; assay type: ADME, organism-based; details: human, in vivo
[10] = AUC in leukemic patient with pulmonary aspergillosis at 200 mg twice daily, po on day 7; assay type: ADME, organism-based; details: human, plasma; outline: as §1
[11] = tested on: Kluyveromyces marxianus; test: Growth inhibition of Candida kefyr B11501 at 0.2 to 25 mg/L; assay type: functional; outline: as §2
[12] = organism: Homo sapiens; test: Trough level in patient with invasive mycoses on day 1; assay type: ADME, organism-based; details: in vivo
[13] = tested on: Candida albicans; test: Growth inhibition of Candida albicans mutant DSY2621 at 0.2 to 25 mg/L; assay type: functional; outline: as §2
[14] = Cmax in leukemic neutropenic patient with pulmonary aspergillosis at 300 mg twice daily, po; assay type: ADME, organism-based; set-up: dose 300 mg, route oral; details: human, in vivo; outline: as §1
[15] = Cmax in leukemic patient with pulmonary aspergillosis at 200 mg twice daily, po on day 14; assay type: ADME, organism-based; set-up: dose 200 mg, route oral; details: human, in vivo; outline: as §1

SMILES: C[C@@H](c1ncncc1F)[C@](O)(Cn1cncn1)c1ccc(F)cc1F [VORICONAZOLE]
- Cmin [1]: 500 ng/mL
- AUC [2]: 43000 ng·h/mL
- Cmax [3]: 1900 ng/mL
- Cmin [4]: 2600 ng/mL
- Inhibition [5]: 21 mm
- AUC [6]: 2900 ng·h/mL
- Cmin [7]: 200 ng/mL
- AUC [8]: 40500 ng·h/mL
- Cmax [9]: 6000 ng/mL
- AUC [10]: 12900 ng·h/mL
- Inhibition [11]: 23 mm
- Cmin [12]: 3000 ng/mL
- Inhibition [13]: 17 mm
- Cmax [14]: 4300 ng/mL
- Cmax [15]: 300 ng/mL
